# Measurements from different studies.
# PTGS2: Prostaglandin G/H synthase 2 (PTGS2, Ovis aries, UniProt P79208)
# GSK3B: Glycogen synthase kinase-3 beta (GSK3B, Homo sapiens, UniProt P49841)
# MLNR: Motilin receptor (MLNR, Homo sapiens, UniProt O43193)
# AVPR1A: Vasopressin V1a receptor (AVPR1A, Homo sapiens, UniProt P37288)
Compound,target,observed,action,method,cells,tested at,inhibition
O=c1c(O)c(-c2ccc(O)cc2)oc2cc(O[C@@H]3O[C@H](CO)[C@@H](O)[C@H](O)[C@H]3O)cc(O)c12,PTGS2,enzyme activity,inhibitor,absorbance,,50 µM,66.3%
CN(C)C1CCN(CC#Cc2nn(C3CCCC3)c3nc(NCc4ccccc4)ncc23)C1 (stereo not shown),"Protein-tyrosine kinase 6 (PTK6, Homo sapiens, UniProt Q13882)",enzyme activity,inhibitor,FRET,,10 µM,6%
CCc1cccc2c3c([nH]c12)C(CC)(CC(=O)O)OCC3 (stereo not shown),GSK3B,enzyme activity,inhibitor,ADP detection,,100 µM,40.8%
Oc1cccc(Nc2nc(-c3ccc(F)cc3F)cs2)c1,MLNR,cell-free assay,,,,10 µM,6.5%
CS(=O)(=O)Nc1cccc(-c2csc(NC(=O)CSc3nc4nccnc4c(=O)n3CCc3ccccc3)n2)c1,"Phosphatidylinositol 4-kinase type 2-beta (PI4K2B, Homo sapiens, UniProt Q8TCG2)",enzyme activity,inhibitor,,,10 µM,-5%
CCN1CCN(Cc2ccc(NC(=O)c3ccc(C)c(/C=C/c4cnc5[nH]ccc5c4OC)c3)cc2C(F)(F)F)CC1,"Mitogen-activated protein kinase kinase kinase 5 (MAP3K5, Homo sapiens, UniProt Q99683)",target engagement in cells,inhibitor,chemoproteomics,A-375,50 nM,-33.8%
CC[C@H]1C(=O)OC[C@@H]1Cc1cncn1C.O=[N+]([O-])O,GSK3B,enzyme activity,inhibitor,ADP detection,,100 µM,28.2%
CC/C(=N\NC(=O)NCc1cccc(O)c1)c1ccc(O)c(C)c1O,"[Pyruvate dehydrogenase (acetyl-transferring)] kinase isozyme 2, mitochondrial (PDK2, Homo sapiens, UniProt Q15119)",enzyme activity,inhibitor,,,0.1 µM,-2.1%
O=c1c(O[C@@H]2O[C@H](CO)[C@@H](O)[C@H](O)[C@H]2O)c(-c2ccc(O)cc2)oc2cc(O[C@@H]3O[C@H](CO)[C@@H](O)[C@H](O)[C@H]3O)cc(O)c12,PTGS2,enzyme activity,inhibitor,absorbance,,50 µM,54.8%
Ic1cccc2cnccc12,"Protein mono-ADP-ribosyltransferase TIPARP (TIPARP, Homo sapiens, UniProt Q7Z3E1)",enzyme activity,inhibitor,,,10 µM,2%
O=c1c(-c2ccc(O)cc2)coc2cc(O)ccc12,GSK3B,enzyme activity,inhibitor,ADP detection,,100 µM,59.2%
C[C@@H]1O[C@@H](OC[C@H]2O[C@@H](Oc3c(-c4ccc(O)cc4)oc4cc(O)cc(O)c4c3=O)[C@H](O[C@@H]3O[C@H](CO)[C@@H](O)[C@H](O)[C@H]3O)[C@@H](O)[C@@H]2O)[C@H](O)[C@H](O)[C@H]1O,PTGS2,enzyme activity,inhibitor,absorbance,,50 µM,53.8%
O=C([O-])c1ccccc1-c1c2cc(I)c(=O)c(I)c-2oc2c(I)c([O-])c(I)cc12.[Na+].[Na+],GSK3B,enzyme activity,inhibitor,ADP detection,,100 µM,87.5%
O=C(c1ccc(Cl)cc1)N(Cc1ccccc1)C1CCCCC1,AVPR1A,cell-free assay,,,,10 µM,47.7%
Cc1[nH]c(=O)c(C#N)cc1-c1ccncc1,GSK3B,enzyme activity,inhibitor,ADP detection,,100 µM,27.6%
COc1cc(NC(C)=O)c(Cl)cc1C(=O)Nc1nccs1,MLNR,cell-free assay,,,,10 µM,21.6%
CC(=O)c1nn(CC(=O)N2C[C@H](F)C[C@H]2C(=O)Nc2cccc(Br)n2)c2ccc(-c3cnc(C)nc3)cc12,"Cathepsin G (CTSG, Homo sapiens, UniProt P08311)",enzyme activity,inhibitor,,,10 µM,0.4%
COC(=O)C1=C(C#N)NC(C)=C(C(=O)OC(C)C)C1c1cccc([N+](=O)[O-])c1 (stereo not shown),GSK3B,enzyme activity,inhibitor,ADP detection,,100 µM,25.3%
O=C1N=C(N2CCCCN2)S/C1=C\c1ccc(F)cc1O,AVPR1A,ligand displacement,,radioligand,,10 µM,< 10%
